Data on 4 molecules can be found in ChEMBL document CHEMBL1817648, “Synthesis and in vitro antibacterial activity of a series of novel gatifloxacin derivatives” (Eur J Med Chem, 2011).

Series [1] concerns Pseudomonas aeruginosa. The series is described as follows: Antibacterial activity against Pseudomonas aeruginosa ATCC 27853 after 18 to 24 hrs by NCCLS M100-S11 two fold serial dilution method. Format: functional.
The subject of series [2] is Escherichia coli. The series is described as follows: Antibacterial activity against Escherichia coli 08-22 after 18 to 24 hrs by NCCLS M100-S11 two fold serial dilution method. Format: functional.
The test system of series [3] is Pseudomonas aeruginosa. Briefly: Antibacterial activity against Pseudomonas aeruginosa 09-32 after 18 to 24 hrs by NCCLS M100-S11 two fold serial dilution method. Format: functional.
Series [4] deals with Streptococcus pneumoniae. The series is described as follows: Antibacterial activity against Streptococcus pneumoniae 08-4 after 18 to 24 hrs by NCCLS M100-S11 two fold serial dilution method. Format: functional.
Series [5] concerns Staphylococcus aureus. The series is described as follows: Antibacterial activity against methicillin-resistant Staphylococcus aureus 08-1 after 18 to 24 hrs by NCCLS M100-S11 two fold serial dilution method. Format: functional. In outline: (§1)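 Two-fold serial dilution in agar medium. MIC read as the lowest concentration giving complete inhibition of bacterial growth after incubation at 35 °C for 18–24 h.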

For series [6], the system named is Staphylococcus epidermidis. The series is described as follows: Antibacterial activity against methicillin-sensitive Staphylococcus epidermidis 09-3 after 18 to 24 hrs by NCCLS M100-S11 two fold serial dilution method. Format: functional. The method, boiled down:
as §1

In series [7] the test system is Staphylococcus aureus. Briefly: Antibacterial activity against Staphylococcus aureus ATCC 25923 after 18 to 24 hrs by NCCLS M100-S11 two fold serial dilution method. Format: functional. As to conditions: ATCC25923.
In series [8] the test system is Escherichia coli. The series is described as follows: Antibacterial activity against Escherichia coli ATCC 25922 after 18 to 24 hrs by NCCLS M100-S11 two fold serial dilution method. Format: functional. The note with it: ATCC25922.
Series [9] has as its system Klebsiella pneumoniae. Briefly: Antibacterial activity against Klebsiella pneumoniae 09-23 after 18 to 24 hrs by NCCLS M100-S11 two fold serial dilution method. Format: functional.
In series [10] the test system is Enterococcus faecalis. Briefly: Antibacterial activity against Enterococcus faecalis 08-10 after 18 to 24 hrs by NCCLS M100-S11 two fold serial dilution method. Format: functional.
For series [11], the system named is Pseudomonas aeruginosa. Briefly: Antibacterial activity against Pseudomonas aeruginosa 09-33 after 18 to 24 hrs by NCCLS M100-S11 two fold serial dilution method. Format: functional.
For series [12], the system named is Staphylococcus epidermidis. The series is described as follows: Antibacterial activity against methicillin-sensitive Staphylococcus epidermidis 09-6 after 18 to 24 hrs by NCCLS M100-S11 two fold serial dilution method. Format: functional. In outline:
as §1

The test system of series [13] is Enterococcus faecium. The series is described as follows: Antibacterial activity against Enterococcus faecium 08-7 after 18 to 24 hrs by NCCLS M100-S11 two fold serial dilution method. Format: functional.
In series [14] the test system is Streptococcus pneumoniae. Briefly: Antibacterial activity against Streptococcus pneumoniae 08-2 after 18 to 24 hrs by NCCLS M100-S11 two fold serial dilution method. Format: functional.
A short description of series [15]: Cytotoxicity against african green monkey Vero cells after 72 hrs by MTT assay. The note with it: chlorocebus sabaeus. Format: cell-based. In outline:
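Vero cells were kept in Minimum Essential Medium with Earle's salts plus 10% fetal bovine serum at 37 °C under 5% CO₂. Cells were seeded at 1 × 10⁴ per well and allowed to recover 24 h. Medium was then replaced with assay medium containing compound or no drug, and cells were exposed for 72 h. CC₅₀ is the 50% cellular cytotoxic concentration.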

The test system of series [16] is Klebsiella pneumoniae. The series is described as follows: Antibacterial activity against Klebsiella pneumoniae 09-22 after 18 to 24 hrs by NCCLS M100-S11 two fold serial dilution method. Format: functional.
Series [17] concerns Staphylococcus epidermidis. The series is described as follows: Antibacterial activity against methicillin-resistant Staphylococcus epidermidis 09-4 after 18 to 24 hrs by NCCLS M100-S11 two fold serial dilution method. Format: functional. In outline: as §1
Series [18] has as its system Escherichia coli. Briefly: Antibacterial activity against Escherichia coli 08-21 after 18 to 24 hrs by NCCLS M100-S11 two fold serial dilution method. Format: functional.
The subject of series [19] is Enterococcus faecium. Briefly: Antibacterial activity against Enterococcus faecium 08-2 after 18 to 24 hrs by NCCLS M100-S11 two fold serial dilution method. Format: functional.
The test system of series [20] is Pseudomonas aeruginosa. The series is described as follows: Antibacterial activity against Pseudomonas aeruginosa 09-34 after 18 to 24 hrs by NCCLS M100-S11 two fold serial dilution method. Format: functional.
Series [21] relates to Staphylococcus aureus. The series is described as follows: Antibacterial activity against methicillin-sensitive Staphylococcus aureus 08-1 after 18 to 24 hrs by NCCLS M100-S11 two fold serial dilution method. Format: functional.
For series [22], the system named is Enterococcus faecalis. Briefly: Antibacterial activity against Enterococcus faecalis 08-12 after 18 to 24 hrs by NCCLS M100-S11 two fold serial dilution method. Format: functional.

Converted amounts (≈) assume the structure as drawn.

With `COc1c(N2CCN(C/C(C)=N/O)C(C)C2)c(F)cc2c(=O)c(C(=O)O)cn(C3CC3)c12` (stereo not drawn), the MIC against Pseudomonas aeruginosa [1] is 32 µg/mL (≈ 71.7 µM); in the series on Escherichia coli [2] it was greater than 128 µg/mL; in the series with Pseudomonas aeruginosa [3], 32 µg/mL (≈ 71.7 µM); against Streptococcus pneumoniae [4] it was 0.25 µg/mL (≈ 0.56 µM); in the series with Staphylococcus aureus [5] it was greater than 128 µg/mL; in series [6], 0.25 µg/mL (≈ 0.56 µM). In addition, the MIC is 0.25 µg/mL (≈ 0.56 µM) against Staphylococcus aureus [7]; 128 µg/mL (≈ 287 µM) in the series on Escherichia coli [8]; greater than 128 µg/mL with Klebsiella pneumoniae [9]; greater than 128 µg/mL in the series with Enterococcus faecalis [10]; greater than 128 µg/mL with Pseudomonas aeruginosa [11]; 0.25 µg/mL (≈ 0.56 µM) in series [12]. The MIC against Enterococcus faecium [13] is greater than 128 µg/mL; against Streptococcus pneumoniae [14] it was 128 µg/mL (≈ 287 µM); in the series on Klebsiella pneumoniae [16] it was greater than 128 µg/mL; in series [17] it was 0.25 µg/mL (≈ 0.56 µM); with Escherichia coli [18], greater than 128 µg/mL; in the series on Enterococcus faecium [19] it was greater than 128 µg/mL. The figures for the MIC with Pseudomonas aeruginosa [20], in the series on Staphylococcus aureus [21] and with Enterococcus faecalis [22] were greater than 128 µg/mL, 0.25 µg/mL (≈ 0.56 µM) and greater than 128 µg/mL, respectively. Besides, it took 177 µg/mL (≈ 396 µM) to reach half-maximal cytotoxicity in series [15] (CC50 at 72 h).

As for `COc1c(N2CCN(CC#N)C(C)C2)c(F)cc2c(=O)c(C(=O)O)cn(C3CC3)c12` (stereo not drawn), the minimum inhibitory concentration (MIC) amounted to 2 µg/mL (≈ 4.83 µM) with Pseudomonas aeruginosa [1]; 8 µg/mL (≈ 19.3 µM) against Escherichia coli [2]; 0.25 µg/mL (≈ 0.603 µM) with Pseudomonas aeruginosa [3]; 1 µg/mL (≈ 2.41 µM) against Streptococcus pneumoniae [4]; 1 µg/mL (≈ 2.41 µM) against Staphylococcus aureus [5]; 0.25 µg/mL (≈ 0.603 µM) in [6]. The MIC stood at 1 µg/mL (≈ 2.41 µM) with Staphylococcus aureus [7]; 4 µg/mL (≈ 9.65 µM) against Escherichia coli [8]; 2 µg/mL (≈ 4.83 µM) against Klebsiella pneumoniae [9]; 8 µg/mL (≈ 19.3 µM) against Enterococcus faecalis [10]; 32 µg/mL (≈ 77.2 µM) with Pseudomonas aeruginosa [11]; 0.25 µg/mL (≈ 0.603 µM) in series [12]. In addition, the MIC against Enterococcus faecium [13] was determined as 8 µg/mL (≈ 19.3 µM); against Streptococcus pneumoniae [14], 8 µg/mL (≈ 19.3 µM); in the series with Klebsiella pneumoniae [16], 2 µg/mL (≈ 4.83 µM); in series [17], 0.25 µg/mL (≈ 0.603 µM); with Escherichia coli [18], 8 µg/mL (≈ 19.3 µM); against Enterococcus faecium [19], 8 µg/mL (≈ 19.3 µM). Besides, the minimal inhibitory concentration (MIC) amounted to 2 µg/mL (≈ 4.83 µM) with Pseudomonas aeruginosa [20], 1 µg/mL (≈ 2.41 µM) in the series on Staphylococcus aureus [21] and 8 µg/mL (≈ 19.3 µM) against Enterococcus faecalis [22]. The molecule further showed a 50% cytotoxic concentration (CC50) at 72 h in [15] of 354 µg/mL (≈ 853 µM).

In the case of `COc1c(N2CCN(C/C(C)=N/Nc3ccccc3)C(C)C2)c(F)cc2c(=O)c(C(=O)O)cn(C3CC3)c12` (stereo not drawn), the MIC in the series on Pseudomonas aeruginosa [1] worked out at 2 µg/mL (≈ 3.83 µM); against Escherichia coli [2], 0.25 µg/mL (≈ 0.479 µM); with Pseudomonas aeruginosa [3], 0.25 µg/mL (≈ 0.479 µM); with Streptococcus pneumoniae [4], 0.25 µg/mL (≈ 0.479 µM); against Staphylococcus aureus [5], 0.125 µg/mL (≈ 0.24 µM); in series [6], 0.25 µg/mL (≈ 0.479 µM). Besides, the MIC with Staphylococcus aureus [7] stood at 0.125 µg/mL (≈ 0.24 µM); in the series on Escherichia coli [8], 0.5 µg/mL (≈ 0.959 µM); against Klebsiella pneumoniae [9] it was 0.125 µg/mL (≈ 0.24 µM); in the series with Enterococcus faecalis [10], 4 µg/mL (≈ 7.67 µM); in the series with Pseudomonas aeruginosa [11], 4 µg/mL (≈ 7.67 µM); in [12] it was 0.25 µg/mL (≈ 0.479 µM). Further, the MIC came to 4 µg/mL (≈ 7.67 µM) in the series on Enterococcus faecium [13]; 0.25 µg/mL (≈ 0.479 µM) with Streptococcus pneumoniae [14]; 0.25 µg/mL (≈ 0.479 µM) against Klebsiella pneumoniae [16]; 0.25 µg/mL (≈ 0.479 µM) in series [17]; 4 µg/mL (≈ 7.67 µM) in the series on Escherichia coli [18]; 4 µg/mL (≈ 7.67 µM) against Enterococcus faecium [19]. The MIC against Pseudomonas aeruginosa [20] worked out at 0.25 µg/mL (≈ 0.479 µM); against Staphylococcus aureus [21] it was 0.125 µg/mL (≈ 0.24 µM); against Enterococcus faecalis [22], 4 µg/mL (≈ 7.67 µM). The same molecule gave a CC50 at 72 h in series [15] of 11.1 µg/mL (≈ 21.2 µM).

As for `COC(=O)CCN1CCN(c2c(F)cc3c(=O)c(C(=O)O)cn(C4CC4)c3c2OC)CC1C` (stereo not drawn), the MIC against Pseudomonas aeruginosa [1] was greater than 128 µg/mL; with Escherichia coli [2] it was greater than 128 µg/mL; with Pseudomonas aeruginosa [3], greater than 128 µg/mL; in the series with Streptococcus pneumoniae [4] it was greater than 128 µg/mL; in the series with Staphylococcus aureus [5], 4 µg/mL (≈ 8.67 µM); in series [6], greater than 128 µg/mL. In addition, the MIC against Staphylococcus aureus [7] is 8 µg/mL (≈ 17.3 µM); in the series on Escherichia coli [8], greater than 128 µg/mL; in the series with Klebsiella pneumoniae [9] it was greater than 128 µg/mL; in the series with Enterococcus faecalis [10], greater than 128 µg/mL; in the series on Pseudomonas aeruginosa [11], greater than 128 µg/mL; in series [12] it was greater than 128 µg/mL. Besides, the MIC (in the series on Enterococcus faecium [13]; with Streptococcus pneumoniae [14]; against Klebsiella pneumoniae [16]; in series [17]; against Escherichia coli [18]; with Enterococcus faecium [19]) was greater than 128 µg/mL throughout. The results for the MIC with Pseudomonas aeruginosa [20], against Staphylococcus aureus [21] and in the series with Enterococcus faecalis [22] were greater than 128 µg/mL, 4 µg/mL (≈ 8.67 µM) and greater than 128 µg/mL, respectively. Moreover, the CC50 at 72 h in series [15] was greater than 1000 µg/mL.
